Reference: ChEMBL document CHEMBL1649124, “Genetic variability among ampC genes from acinetobacter genomic species 3” (Antimicrob Agents Chemother, 2009)
Converted amounts (≈) assume the structure as drawn. Residues, ends and D or L forms follow the SMILES beside them. *: point of attachment. βNA = c1ccc2cc(N*)ccc2c1

Legend:
Acinetobacter pittii [1] = assay: Antibacterial activity against Acinetobacter genomosp. 3 isolate 14 by Etest method; assay type: functional
Outline: (§1)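 MICs for AG3 clinical isolates were read by Etest following the manufacturer's instructions. Isolates were stored at –80°C in 10% Brucella glycerol broth before testing.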

Acinetobacter pittii [2] = assay: Antibacterial activity against Acinetobacter genomosp. 3 isolate 20 by Etest method; assay type: functional; outline: as §1
Acinetobacter pittii [3] = assay: Antibacterial activity against Acinetobacter genomosp. 3 isolate 21 by Etest method; assay type: functional; outline: as §1
Acinetobacter pittii [4] = assay: Antibacterial activity against Acinetobacter genomosp. 3 isolate 52 by Etest method; assay type: functional; outline: as §1
Acinetobacter pittii [5] = assay: Antibacterial activity against Acinetobacter genomosp. 3 isolate 56 by Etest method; assay type: functional; outline: as §1
Acinetobacter pittii [6] = assay: Antibacterial activity against Acinetobacter genomosp. 3 isolate 60 by Etest method; assay type: functional; outline: as §1
Acinetobacter pittii [7] = assay: Antibacterial activity against Acinetobacter genomosp. 3 isolate 65 by Etest method; assay type: functional; outline: as §1
Acinetobacter pittii [8] = assay: Antibacterial activity against Acinetobacter genomosp. 3 isolate 67 by Etest method; assay type: functional; outline: as §1
Acinetobacter pittii [9] = assay: Antibacterial activity against Acinetobacter genomosp. 3 isolate 69 by Etest method; assay type: functional; outline: as §1
Acinetobacter pittii [10] = assay: Antibacterial activity against Acinetobacter genomosp. 3 isolate 90 by Etest method; assay type: functional; outline: as §1
Acinetobacter pittii [11] = assay: Antibacterial activity against Acinetobacter genomosp. 3 isolate 103 by Etest method; assay type: functional; outline: as §1
Acinetobacter pittii [12] = assay: Antibacterial activity against Acinetobacter genomosp. 3 isolate 109 by Etest method; assay type: functional; outline: as §1
Acinetobacter pittii [13] = assay: Antibacterial activity against Acinetobacter genomosp. 3 isolate 128 by Etest method; assay type: functional; outline: as §1
Acinetobacter pittii [14] = assay: Antibacterial activity against Acinetobacter genomosp. 3 isolate 195 by Etest method; assay type: functional; outline: as §1
Acinetobacter pittii [15] = assay: Antibacterial activity against Acinetobacter genomosp. 3 isolate 243 by Etest method; assay type: functional; outline: as §1
Escherichia coli [16] = assay: Antibacterial activity against Escherichia coli DH5alpha by Etest method; assay type: functional
Outline: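 E. coli DH5α host strain, grown at 37°C in LB medium. MICs of β-lactams determined by Etest following the manufacturer's instructions.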

Escherichia coli [17] = assay: Antibacterial activity against Escherichia coli DH5alpha carrying ampC gene of Acinetobacter genomosp. 3 isolate 14 by Etest method; assay type: functional
Outline: (§2)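 E. coli DH5α expressing the AG3 isolate ampC gene, PCR-amplified (high-fidelity system, 28 cycles) and cloned into BamHI/HindIII sites of pBGS18 (kanamycin marker) under the CTX-M-14 β-lactamase promoter. Grown at 37°C in LB, with kanamycin 50 µg/ml when needed. β-Lactam MICs determined by Etest per the manufacturer's instructions.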

Escherichia coli [18] = assay: Antibacterial activity against Escherichia coli DH5alpha carrying ampC gene of Acinetobacter genomosp. 3 isolate 20 by Etest method; assay type: functional; outline: as §2
Escherichia coli [19] = assay: Antibacterial activity against Escherichia coli DH5alpha carrying ampC gene of Acinetobacter genomosp. 3 isolate 56 by Etest method; assay type: functional; outline: as §2
Escherichia coli [20] = assay: Antibacterial activity against Escherichia coli DH5alpha carrying ampC gene of Acinetobacter genomosp. 3 isolate 65 by Etest method; assay type: functional; outline: as §2
Escherichia coli [21] = assay: Antibacterial activity against Escherichia coli DH5alpha carrying ampC gene of Acinetobacter genomosp. 3 isolate 69 by Etest method; assay type: functional; outline: as §2
Escherichia coli [22] = assay: Antibacterial activity against Escherichia coli DH5alpha carrying ampC gene of Acinetobacter genomosp. 3 isolate 103 by Etest method; assay type: functional; outline: as §2
Escherichia coli [23] = assay: Antibacterial activity against Escherichia coli DH5alpha carrying ampC gene of Acinetobacter genomosp. 3 isolate 109 by Etest method; assay type: functional; outline: as §2
[24] = system: CC(=O)OCC1=C(C(=O)O)N2C(=O)[C@@H](NC(=O)Cc3cccs3)[C@H]2SC1; assay: (§3) Activity of Acinetobacter genomosp. 3 isolate 65 ADC-14; settings: Acinetobacter pittii
Outline: (§4)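 AmpC genes from AG3 clinical isolates were cloned into pGEX-6P-1 and expressed as GST fusions. The mature enzyme was purified free of GST, giving a 43 kDa SDS-PAGE band of 95% purity. Kinetics were read spectrophotometrically at 25°C in PBS with 20 mg/liter BSA, three repeats. For poor substrates, Km was taken as Ki in competitive assays with Centa as reporter substrate. Vmax came from the Michaelis-Menten equation at six times Km antibiotic.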

[25] = system: CC(C)(O/N=C(\C(=O)N[C@@H]1C(=O)N2C(C(=O)[O-])=C(C[n+]3ccccc3)CS[C@H]12)c1csc(N)n1)C(=O)O; assay: as §3; settings: Acinetobacter pittii; outline: as §4
[26] = system: CO/N=C(\C(=O)N[C@@H]1C(=O)N2C(C(=O)O)=C(COC(C)=O)CS[C@H]12)c1csc(N)n1; assay: as §3; settings: Acinetobacter pittii; outline: as §4
[27] = system: CO/N=C(\C(=O)N[C@@H]1C(=O)N2C(C(=O)O)=C(COC(N)=O)CS[C@H]12)c1ccco1; assay: as §3; settings: Acinetobacter pittii; outline: as §4
[28] = system: CO[C@@]1(NC(=O)Cc2cccs2)C(=O)N2C(C(=O)O)=C(COC(N)=O)CS[C@@H]21; assay: as §3; settings: Acinetobacter pittii; outline: as §4
[29] = system: C[C@H]1[C@H](NC(=O)/C(=N\OC(C)(C)C(=O)O)c2csc(N)n2)C(=O)N1S(=O)(=O)O; assay: as §3; settings: Acinetobacter pittii; outline: as §4
[30] = system: CC(=O)OCC1=C(C(=O)O)N2C(=O)[C@@H](NC(=O)Cc3cccs3)[C@H]2SC1; assay: (§5) Ratio of Kcat to Km for Acinetobacter genomosp. 3 isolate 65 ADC-14; settings: Acinetobacter pittii; outline: as §4
[31] = system: CC(C)(O/N=C(\C(=O)N[C@@H]1C(=O)N2C(C(=O)[O-])=C(C[n+]3ccccc3)CS[C@H]12)c1csc(N)n1)C(=O)O; assay: as §5; settings: Acinetobacter pittii; outline: as §4
[32] = system: CO/N=C(\C(=O)N[C@@H]1C(=O)N2C(C(=O)O)=C(COC(C)=O)CS[C@H]12)c1csc(N)n1; assay: as §5; settings: Acinetobacter pittii; outline: as §4
[33] = system: CO/N=C(\C(=O)N[C@@H]1C(=O)N2C(C(=O)O)=C(COC(N)=O)CS[C@H]12)c1ccco1; assay: as §5; settings: Acinetobacter pittii; outline: as §4
[34] = system: CO[C@@]1(NC(=O)Cc2cccs2)C(=O)N2C(C(=O)O)=C(COC(N)=O)CS[C@@H]21; assay: as §5; settings: Acinetobacter pittii; outline: as §4
Escherichia coli [35] = assay: Antibacterial activity against Escherichia coli DH5alpha carrying ampC gene of Acinetobacter genomosp. 3 isolate 195 by Etest method; assay type: functional; outline: as §2

Molecule | MIC (Acinetobacter pittii [1]) | MIC (Acinetobacter pittii [2]) | MIC (Acinetobacter pittii [3]) | MIC (Acinetobacter pittii [4]) | MIC (Acinetobacter pittii [5]) | MIC (Acinetobacter pittii [6]) | MIC (Acinetobacter pittii [7]) | MIC (Acinetobacter pittii [8]) | MIC (Acinetobacter pittii [9]) | MIC (Acinetobacter pittii [10]) | MIC (Acinetobacter pittii [11]) | MIC (Acinetobacter pittii [12]) | MIC (Acinetobacter pittii [13]) | MIC (Acinetobacter pittii [14]) | MIC (Acinetobacter pittii [15]) | MIC (Escherichia coli [16]) | MIC (Escherichia coli [17]) | MIC (Escherichia coli [18]) | MIC (Escherichia coli [19]) | MIC (Escherichia coli [20]) | other results
Cl.Cl.N=C(N)NCCC[C@H](NC(=O)[C@@H](N)Cc1ccccc1)C(=O)Nc1ccc2ccccc2c1 (H-Phe-Arg-βNA) | > 400 µg/mL | > 400 µg/mL | > 400 µg/mL | 400 µg/mL | > 400 µg/mL | 400 µg/mL | > 400 µg/mL | 400 µg/mL | 400 µg/mL | > 400 µg/mL | 400 µg/mL | 400 µg/mL | 400 µg/mL | 400 µg/mL | > 400 µg/mL |  |  |  |  |  | 
N#CC(C#N)=NNc1cccc(Cl)c1 [CARBONYL CYANIDE M-CHLOROPHENYLHYDRAZONE] | 400 µM | 400 µM | > 400 µM | > 400 µM | > 400 µM | > 400 µM | > 400 µM | > 400 µM | > 400 µM | > 400 µM | > 400 µM | > 400 µM | > 400 µM | > 400 µM | 400 µM |  |  |  |  |  | 
C[C@@H](O)[C@H]1C(=O)N2C(C(=O)O)=C(SCCNC=N)C[C@H]12 [IMIPENEM ANHYDROUS] | 0.25 µg/mL | 1 µg/mL | 0.38 µg/mL | 0.25 µg/mL | 0.19 µg/mL | 0.25 µg/mL | 0.19 µg/mL | 0.19 µg/mL | 0.25 µg/mL | 0.38 µg/mL | 0.75 µg/mL | 0.19 µg/mL | 0.12 µg/mL | 0.19 µg/mL | 0.19 µg/mL | 0.125 µg/mL (≈ 0.418 µM) | 0.125 µg/mL (≈ 0.418 µM) | 0.023 µg/mL (≈ 0.0768 µM) | 0.19 µg/mL (≈ 0.635 µM) | 0.19 µg/mL (≈ 0.635 µM) | MIC (Escherichia coli [21]): 0.19 µg/mL (≈ 0.635 µM); MIC (Escherichia coli [22]): 0.125 µg/mL (≈ 0.418 µM); MIC (Escherichia coli [23]): 0.12 µg/mL (≈ 0.401 µM)
ADC-14 protein (Acinetobacter genomosp. 3) (from UniProt Q0VTR6) |  |  |  |  |  |  |  |  |  |  |  |  |  |  |  |  |  |  |  |  | Km [24]: 6.73 µM; kcat [24]: 56.5 s⁻¹; Km [25]: 26.1 µM; kcat [25]: 0.01 s⁻¹; Km [26]: 0.08 µM; kcat [26]: 0.004 s⁻¹; Km [27]: 0.02 µM; kcat [27]: 0.01 s⁻¹; Km [28]: 0.02 µM; kcat [28]: 0.02 s⁻¹; Km [29]: 6.01 µM; kcat/Km [30]: 8.4e+06 M⁻¹ s⁻¹; kcat/Km [31]: 380 M⁻¹ s⁻¹; kcat/Km [32]: 48200 M⁻¹ s⁻¹; kcat/Km [33]: 529000 M⁻¹ s⁻¹; kcat/Km [34]: 941000 M⁻¹ s⁻¹
CCN1CCN(C(=O)N[C@@H](C(=O)N[C@@H]2C(=O)N3[C@@H]2SC(C)(C)[C@@H]3C(=O)O)c2ccccc2)C(=O)C1=O [PIPERACILLIN] | 16 µg/mL | 24 µg/mL | 24 µg/mL | 12 µg/mL | 12 µg/mL | 24 µg/mL | 16 µg/mL | 16 µg/mL | 16 µg/mL | 12 µg/mL | 24 µg/mL | 16 µg/mL | 12 µg/mL | 24 µg/mL | 32 µg/mL | 0.38 µg/mL (≈ 0.734 µM) | 4 µg/mL (≈ 7.73 µM) | 4 µg/mL (≈ 7.73 µM) | 3 µg/mL (≈ 5.8 µM) | 4 µg/mL (≈ 7.73 µM) | MIC (Escherichia coli [21]): 3 µg/mL (≈ 5.8 µM); MIC (Escherichia coli [22]): 4 µg/mL (≈ 7.73 µM); MIC (Escherichia coli [23]): 4 µg/mL (≈ 7.73 µM); MIC (Escherichia coli [35]): 4 µg/mL (≈ 7.73 µM)
CC(C)(O/N=C(\C(=O)N[C@@H]1C(=O)N2C(C(=O)[O-])=C(C[n+]3ccccc3)CS[C@H]12)c1csc(N)n1)C(=O)O [CEFTAZIDIME] | 3 µg/mL | 4 µg/mL | 6 µg/mL | 3 µg/mL | 1.5 µg/mL | 3 µg/mL | 4 µg/mL | 3 µg/mL | 4 µg/mL | 6 µg/mL | 4 µg/mL | 3 µg/mL | 3 µg/mL | 4 µg/mL | 4 µg/mL | 0.19 µg/mL (≈ 0.348 µM) | 0.38 µg/mL (≈ 0.695 µM) | 0.75 µg/mL (≈ 1.37 µM) | 0.25 µg/mL (≈ 0.457 µM) | 0.25 µg/mL (≈ 0.457 µM) | MIC (Escherichia coli [21]): 0.19 µg/mL (≈ 0.348 µM); MIC (Escherichia coli [22]): 0.5 µg/mL (≈ 0.915 µM); MIC (Escherichia coli [23]): 0.19 µg/mL (≈ 0.348 µM); MIC (Escherichia coli [35]): 0.5 µg/mL (≈ 0.915 µM)
